According to ChEMBL document CHEMBL5523688, “Selective targeting of human TET1 by cyclic peptide inhibitors: Insights from biochemical profiling” (Bioorg Med Chem, 2024):

What was measured:
[1] = target: Methylcytosine dioxygenase TET3 (Homo sapiens, UniProt O43151); assay: Inhibition of recombinant human TET3 catalytic domain (E824 to I1795 residues) expressed in baculovirus infected Sf9 cells using 5-methylcytosine as substrate preincubated for 10 mins followed by substrate and DNA-cofactor addition measured after 10 mins by Alphascreen assay; settings: read-out: pIC50 (converted)
[2] = target: T1, Methylcytosine dioxygenase TET2 (Homo sapiens, UniProt Q6N021); assay: (§1) Inhibition of N-terminal His-tagged recombinant human TET2 catalytic domain LCIdel mutant (D1129 to G1936 residues with Y1481 to N1843 replaced by 3 x GGGGS linker) expressed in Escherichia coli BL21 (DE3) using 5-methylcytosine as substrate preincubated for 10 mins followed by substrate and DNA-cofactor addition measured after 10 mins by Alphascreen assay
[3] = target: Methylcytosine dioxygenase TET1 (Homo sapiens, UniProt Q8NFU7); assay: Inhibition of N-terminal 3xFlag-tagged recombinant human TET1 catalytic domain (E1418 to V2136 residues) expressed in baculovirus infected Sf9 cells using 5-methylcytosine as substrate preincubated for 10 mins followed by substrate and DNA-cofactor addition measured after 30 mins by Alphascreen assay; settings: read-out: pIC50 (converted)
Method in brief: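 TET1 catalytic domain (E1418–V2136, Sf9 baculovirus) at 2 nM was preincubated 10 min with inhibitor (1% DMSO) in HEPES 50 mM pH 7.3, 150 mM NaCl, 0.1% BSA, 0.01% Tween-20. Reaction was started with ascorbate 200 µM, Fe(II) 20 µM, 2OG 20 µM and 5mC ssDNA 10 nM, run 30 min, then EDTA-quenched. Anti-5hmC antibody with AlphaScreen beads, 45–60 min, luminescence read. Three independent replicates.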

[4] = system: Methylcytosine dioxygenase TET2 (Homo sapiens), Q6N021 [UNDEFINED MUTATION]; settings: time 20.0 min
[5] = target: Methylcytosine dioxygenase TET1 (Mus musculus, UniProt Q3URK3); assay: Inhibition of recombinant mouse TET1 catalytic domain (E1367 to V2039 residues) expressed in baculovirus expression system using 5-methylcytosine as substrate preincubated for 10 mins followed by substrate and DNA-cofactor addition measured after 9 mins by Alphascreen assay
Method in brief: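 Murine Tet1 catalytic domain (E1367–V2039, High Five baculovirus) at 2 nM was preincubated 10 min with inhibitor (1% DMSO) in HEPES 50 mM pH 7.3, NaCl 150 mM, BSA 0.1%, Tween-20 0.01%. Ascorbate 200 µM, Fe(II) 20 µM, 2OG 20 µM and 5mC ssDNA 10 nM were added; reaction ran 9 min, then EDTA-quenched. AlphaScreen anti-5hmC detection by luminescence.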

[6] = target: T1, Methylcytosine dioxygenase TET2; assay: as §1, with “after 12” for “after 10”, “by SPE-MS analysis” for “by Alphascreen assay”

Chain of Methylcytosine dioxygenase TET1 (Homo sapiens, UniProt Q8NFU7) (Q8NFU7 whole entry, the tested form may be a part): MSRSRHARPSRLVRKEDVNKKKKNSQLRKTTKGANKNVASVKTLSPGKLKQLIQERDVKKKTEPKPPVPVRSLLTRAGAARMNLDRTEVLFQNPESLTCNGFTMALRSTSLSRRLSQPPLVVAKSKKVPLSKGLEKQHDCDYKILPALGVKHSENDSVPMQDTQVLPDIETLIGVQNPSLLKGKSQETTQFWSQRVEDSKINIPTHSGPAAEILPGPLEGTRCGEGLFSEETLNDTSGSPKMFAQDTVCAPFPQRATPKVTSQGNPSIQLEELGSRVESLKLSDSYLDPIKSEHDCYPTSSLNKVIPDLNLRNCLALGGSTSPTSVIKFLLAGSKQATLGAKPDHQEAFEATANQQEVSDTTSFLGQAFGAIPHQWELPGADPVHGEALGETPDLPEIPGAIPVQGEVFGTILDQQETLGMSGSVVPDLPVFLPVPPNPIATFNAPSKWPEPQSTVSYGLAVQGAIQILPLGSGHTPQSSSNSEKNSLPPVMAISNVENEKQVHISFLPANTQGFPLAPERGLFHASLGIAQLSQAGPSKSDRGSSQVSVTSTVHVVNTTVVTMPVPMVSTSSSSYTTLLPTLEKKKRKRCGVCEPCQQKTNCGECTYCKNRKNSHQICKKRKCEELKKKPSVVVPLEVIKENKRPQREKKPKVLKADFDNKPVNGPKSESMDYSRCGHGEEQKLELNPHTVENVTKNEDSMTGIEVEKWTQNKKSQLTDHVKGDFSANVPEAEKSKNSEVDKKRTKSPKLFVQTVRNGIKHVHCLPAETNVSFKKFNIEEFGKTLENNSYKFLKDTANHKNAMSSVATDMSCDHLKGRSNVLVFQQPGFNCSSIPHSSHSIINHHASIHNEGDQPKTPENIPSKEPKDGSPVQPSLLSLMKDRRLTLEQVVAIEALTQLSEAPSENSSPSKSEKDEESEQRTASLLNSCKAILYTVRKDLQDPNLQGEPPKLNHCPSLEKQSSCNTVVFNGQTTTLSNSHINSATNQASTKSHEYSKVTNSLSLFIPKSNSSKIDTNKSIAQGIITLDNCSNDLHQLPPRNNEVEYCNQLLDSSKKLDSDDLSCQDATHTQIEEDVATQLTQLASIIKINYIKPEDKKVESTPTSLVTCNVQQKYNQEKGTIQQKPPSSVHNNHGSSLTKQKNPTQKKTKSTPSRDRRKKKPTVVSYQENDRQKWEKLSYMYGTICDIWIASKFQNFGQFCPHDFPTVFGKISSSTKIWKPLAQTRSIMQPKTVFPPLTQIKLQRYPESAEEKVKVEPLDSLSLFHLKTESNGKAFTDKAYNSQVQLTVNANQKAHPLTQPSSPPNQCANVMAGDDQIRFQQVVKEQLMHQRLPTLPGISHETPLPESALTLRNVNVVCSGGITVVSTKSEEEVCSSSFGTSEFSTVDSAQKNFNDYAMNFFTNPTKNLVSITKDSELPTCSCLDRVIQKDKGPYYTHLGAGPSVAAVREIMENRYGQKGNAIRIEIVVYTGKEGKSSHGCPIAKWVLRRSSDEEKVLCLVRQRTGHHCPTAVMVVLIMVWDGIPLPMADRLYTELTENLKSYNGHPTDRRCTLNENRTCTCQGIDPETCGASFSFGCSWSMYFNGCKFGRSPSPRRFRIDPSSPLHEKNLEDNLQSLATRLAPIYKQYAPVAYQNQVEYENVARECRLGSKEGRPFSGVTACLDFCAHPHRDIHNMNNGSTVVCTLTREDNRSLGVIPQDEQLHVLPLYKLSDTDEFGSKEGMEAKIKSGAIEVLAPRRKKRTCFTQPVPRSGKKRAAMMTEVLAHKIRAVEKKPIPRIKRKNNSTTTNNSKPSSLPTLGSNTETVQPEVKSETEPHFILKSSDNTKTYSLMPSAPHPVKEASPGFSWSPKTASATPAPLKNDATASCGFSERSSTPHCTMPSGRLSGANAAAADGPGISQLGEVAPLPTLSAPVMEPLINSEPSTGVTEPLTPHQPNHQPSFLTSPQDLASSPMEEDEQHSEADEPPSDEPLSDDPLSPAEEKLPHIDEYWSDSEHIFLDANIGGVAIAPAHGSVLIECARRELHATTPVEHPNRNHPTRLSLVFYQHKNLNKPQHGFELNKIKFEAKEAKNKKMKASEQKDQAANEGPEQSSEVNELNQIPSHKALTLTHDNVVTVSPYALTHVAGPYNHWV

| IC50 [1] | IC50 [3] | deltapIC50 [4] | IC50 [5] | Compound | pIC50 [2] | pIC50 [6] |
| --- | --- | --- | --- | --- | --- | --- |
| 631 nM | 363 nM | -0.54 | 933 nM | CC[C@H](C)[C@@H]1NC(=O)[C@H]([C@@H](C)CC)NC(=O)[C@@H](Cc2c[nH]c3ccccc23)NC(=O)CSC[C@@H](C(N)=O)NC(=O)[C@H](CCCNC(=N)N)NC(=O)[C@H](Cc2c[nH]c3ccccc23)NC(=O)[C@H](Cc2c[nH]c3ccccc23)NC(=O)[C@H]([C@@H](C)O)NC(=O)[C@H](Cc2ccc(O)cc2)NC(=O)[C@H](CC(N)=O)NC(=O)[C@H](Cc2c[nH]cn2)NC(=O)[C@H](Cc2ccc(O)cc2)NC1=O | 6.08 | 5.54 |
| 31600 nM | 44700 nM | > 1.44 | 38900 nM | CC[C@H](C)[C@@H]1NC(=O)[C@H](Cc2ccc(O)cc2)NC(=O)[C@H](Cc2ccc(O)cc2)NC(=O)[C@H](C(C)C)NC(=O)[C@@H](Cc2ccc(O)cc2)NC(=O)CSC[C@@H](C(N)=O)NC(=O)[C@H]([C@@H](C)O)NC(=O)[C@H](CCC(=O)O)NC(=O)[C@H](Cc2ccccc2)NC(=O)[C@H](C(C)C)NC(=O)[C@H](C)NC(=O)[C@H](CCCNC(=N)N)NC(=O)[C@H](CS)NC(=O)[C@H](Cc2c[nH]c3ccccc23)NC(=O)[C@H](Cc2c[nH]c3ccccc23)NC(=O)[C@@H]2CCCN2C1=O | < 4 | 5.44 |
| 2750 nM | 468 nM | -0.5 | 3630 nM | C[C@@H]1NC(=O)[C@H](Cc2ccccc2)NC(=O)[C@H](Cc2ccc(O)cc2)NC(=O)[C@H](Cc2ccc(O)cc2)NC(=O)[C@H](CCCNC(=N)N)NC(=O)[C@@H](Cc2ccc(O)cc2)NC(=O)CSC[C@@H](C(N)=O)NC(=O)[C@H](C)NC(=O)[C@H](Cc2c[nH]c3ccccc23)NC(=O)[C@H](Cc2c[nH]c3ccccc23)NC(=O)[C@H]([C@@H](C)O)NC(=O)[C@H](Cc2ccc(O)cc2)NC1=O | 5.52 | ~ 5 |
| 501 nM | 776 nM | -0.34 | 1350 nM | CC[C@H](C)[C@@H]1NC(=O)[C@H](CCC(N)=O)NC(=O)[C@H](Cc2c[nH]cn2)NC(=O)[C@H](Cc2ccc(O)cc2)NC(=O)[C@H]([C@@H](C)O)NC(=O)[C@H](CCCCN)NC(=O)[C@H](C(C)C)NC(=O)[C@H](CCCNC(=N)N)NC(=O)[C@H](Cc2ccc(O)cc2)NC(=O)[C@@H](Cc2ccc(O)cc2)NC(=O)CSC[C@@H](C(N)=O)NC(=O)[C@H](CO)NC(=O)[C@H](C(C)C)NC(=O)[C@H](Cc2ccc(O)cc2)NC(=O)[C@H](C(C)C)NC(=O)[C@H](Cc2ccc(O)cc2)NC(=O)[C@H]([C@@H](C)O)NC1=O | 5.89 | 5.55 |
| 3550 nM | 794 nM | -0.79 | 4370 nM | C[C@@H]1NC(=O)[C@H](Cc2c[nH]c3ccccc23)NC(=O)[C@H](Cc2ccc(O)cc2)NC(=O)[C@H](Cc2ccc(O)cc2)NC(=O)[C@H](CCCCN)NC(=O)[C@H](CC(=O)O)NC(=O)[C@H]([C@@H](C)O)NC(=O)[C@@H](Cc2c[nH]c3ccccc23)NC(=O)CSC[C@@H](C(N)=O)NC(=O)[C@H](CO)NC(=O)[C@H](Cc2c[nH]c3ccccc23)NC(=O)[C@H](Cc2c[nH]c3ccccc23)NC(=O)[C@H]([C@@H](C)O)NC(=O)[C@H](Cc2ccc(O)cc2)NC1=O | 5.41 | 4.62 |
| 2690 nM | 794 nM | -0.01 | 4070 nM | CC[C@H](C)[C@@H]1NC(=O)[C@H](CCC(N)=O)NC(=O)[C@H](Cc2ccc(O)cc2)NC(=O)[C@H](Cc2ccc(O)cc2)NC(=O)[C@H]([C@@H](C)O)NC(=O)[C@H](CCCCN)NC(=O)[C@H](C(C)C)NC(=O)[C@H](CCCNC(=N)N)NC(=O)[C@H](Cc2ccc(O)cc2)NC(=O)[C@@H](Cc2ccc(O)cc2)NC(=O)CSC[C@@H](C(N)=O)NC(=O)[C@H](CO)NC(=O)[C@H](CC(C)C)NC(=O)[C@H](Cc2ccc(O)cc2)NC(=O)[C@H](C(C)C)NC(=O)[C@H](Cc2ccc(O)cc2)NC(=O)[C@H]([C@@H](C)O)NC1=O | 5.52 | 5.51 |
| 18200 nM | 692 nM | 0.2 | 27500 nM | CC[C@H](C)[C@@H]1NC(=O)[C@H](CO)NC(=O)[C@H](CCCNC(=N)N)NC(=O)[C@H](CC(C)C)NC(=O)[C@H](Cc2c[nH]cn2)NC(=O)[C@H](CC(C)C)NC(=O)[C@@H]2CCCN2C(=O)[C@H]([C@@H](C)CC)NC(=O)[C@@H](Cc2c[nH]c3ccccc23)NC(=O)CSC[C@@H](C(N)=O)NC(=O)[C@H](CO)NC(=O)[C@H](CCCNC(=N)N)NC(=O)CNC(=O)[C@H](CC(N)=O)NC(=O)[C@H](Cc2ccc(O)cc2)NC(=O)[C@H](C)NC(=O)[C@H](CC(C)C)NC1=O | 4.65 | 4.85 |
| 6030 nM | 1350 nM | 0.39 | 8710 nM | CC[C@H](C)[C@@H]1NC(=O)[C@H](CCC(N)=O)NC(=O)[C@H](Cc2ccc(O)cc2)NC(=O)[C@H](Cc2ccc(O)cc2)NC(=O)[C@H]([C@@H](C)O)NC(=O)[C@H](CCCCN)NC(=O)[C@H](C(C)C)NC(=O)[C@H](CCCNC(=N)N)NC(=O)[C@H](Cc2ccc(O)cc2)NC(=O)[C@@H](Cc2ccc(O)cc2)NC(=O)CSC[C@@H](C(N)=O)NC(=O)[C@H](CO)NC(=O)[C@H](C(C)C)NC(=O)[C@H](Cc2ccc(O)cc2)NC(=O)[C@H](C(C)C)NC(=O)[C@H](Cc2ccc(O)cc2)NC(=O)[C@H]([C@@H](C)O)NC1=O | 5.11 | 5.5 |
| 46800 nM | 1860 nM | 1.49 | 55000 nM | CC(C)[C@@H]1NC(=O)[C@@H]2CCCN2C(=O)[C@H](C)NC(=O)[C@@H](Cc2ccc(O)cc2)NC(=O)CSC[C@@H](C(N)=O)NC(=O)[C@H](Cc2c[nH]c3ccccc23)NC(=O)[C@H](Cc2c[nH]c3ccccc23)NC(=O)[C@H]([C@@H](C)O)NC(=O)[C@H](Cc2ccc(O)cc2)NC(=O)[C@H](CC(N)=O)NC(=O)[C@H](Cc2c[nH]c3ccccc23)NC(=O)[C@H](Cc2ccc(O)cc2)NC1=O | 4.17 | 5.66 |
| 1020 nM | 240 nM | -0.43 | 1100 nM | CC[C@H](C)[C@@H]1NC(=O)[C@H](Cc2ccccc2)NC(=O)[C@H](Cc2ccc(O)cc2)NC(=O)[C@H](CC(C)C)NC(=O)[C@H](CCCNC(=N)N)NC(=O)[C@H](C)NC(=O)[C@H](Cc2c[nH]c3ccccc23)NC(=O)[C@H](Cc2c[nH]c3ccccc23)NC(=O)[C@@H]2CCCN2C(=O)[C@H](C(C)C)NC(=O)[C@H](Cc2ccc(O)cc2)NC(=O)[C@@H](Cc2ccccc2)NC(=O)[C@H](CCCCN)NC(=O)[C@@H](Cc2ccc(O)cc2)NC(=O)CSC[C@H](C(N)=O)NC(=O)CNC1=O | 5.95 | 5.52 |
| 692 nM | 603 nM | -0.63 | 1050 nM | CC[C@H](C)[C@@H]1NC(=O)[C@H](Cc2c[nH]c3ccccc23)NC(=O)[C@H](Cc2c[nH]c3ccccc23)NC(=O)[C@H]([C@@H](C)O)NC(=O)[C@H](Cc2ccc(O)cc2)NC(=O)[C@H](CC(N)=O)NC(=O)[C@H](Cc2ccc(O)cc2)NC(=O)[C@H](Cc2ccc(O)cc2)NC(=O)[C@H](CC(C)C)NC(=O)[C@H](CCCCN)NC(=O)[C@@H](Cc2c[nH]c3ccccc23)NC(=O)CSC[C@@H](C(N)=O)NC1=O | 6.03 | 5.4 |
| 30900 nM | 70800 nM |  |  | CC[C@H](C)[C@H](NC(=O)[C@H](CC(C)C)NC(=O)[C@@H](Cc1ccc(O)cc1)NC(C)=O)C(=O)N[C@@H](Cc1ccc(O)cc1)C(=O)N[C@@H](C)C(=O)N[C@@H](Cc1ccc(O)cc1)C(=O)N[C@@H](Cc1ccc(O)cc1)C(=O)N[C@H](C(=O)N[C@@H](Cc1c[nH]c2ccccc12)C(=O)N[C@@H](Cc1c[nH]c2ccccc12)C(=O)N[C@@H](CCC(=O)O)C(=O)N[C@@H](Cc1cnc[nH]1)C(=O)N[C@@H](CO)C(=O)N[C@@H](CS)C(N)=O)[C@@H](C)O | < 4 |  |
| 1380 nM | 269 nM | -0.19 | 1780 nM | CC[C@H](C)[C@@H]1NC(=O)[C@@H](Cc2ccc(O)cc2)NC(=O)CSC[C@@H](C(N)=O)NC(=O)[C@H](CCCNC(=N)N)NC(=O)[C@H](Cc2c[nH]c3ccccc23)NC(=O)[C@H](Cc2c[nH]c3ccccc23)NC(=O)[C@H]([C@@H](C)O)NC(=O)[C@H](Cc2ccc(O)cc2)NC(=O)[C@H](Cc2ccc(O)cc2)NC(=O)[C@H](CCCNC(=N)N)NC(=O)[C@H](Cc2ccc(O)cc2)NC(=O)[C@H](C(C)C)NC1=O | 5.66 | 5.47 |
